# Test results reported in ChEMBL document CHEMBL4513216, “Probing the Open Global Health Chemical Diversity Library for Multistage-Active Starting Points for Next-Generation Antimalarials” (ACS Infect Dis, 2020).
# Assay: Toxicity liver stage against HepG2, at 10uM
# Assay type: cell-based
# Set-up: test concentration 10 uM, cell line HepG2-A16-CD81EGFP
# Conditions: human, HepG2-A16-CD81EGFP cells; read-out: INHIBITION
# Procedure, shortened: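 Uninfected HepG2-A16-CD81EGFP cells, 3 × 10^3 per well, 1536-well, plated on prespotted compound at 10 μM final, parasite-free screening media added to match infected plates; puromycin 10 μM positive, DMSO 0.5% negative; run in parallel with 48 h PbLuc assay at 37 °C, 5% CO2; viability by CellTiter-Glo luminescence, normalized to controls.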
row,SMILES,cytotoxicity at 10 µM
1,CN(C)C(=O)NC1COC2(CCN(Cc3ccc(N(C)C)cc3)CC2)C1 (stereo unspecified),-77%
2,CCOc1cccc(CCNC(=O)Cc2cccc(O)c2)n1,-5.26%
3,CCn1nc(C)c(CCNC(=O)c2coc(CN3CCOCC3)c2)c1C,-0.386%
4,Cc1csc(C2CCCCN2C(=O)CN(C)C(C)C)n1 (stereo unspecified),-3.62%
5,Cn1cc(-c2nc(C3CCN(CC4CC4)CC3)cc3c2ncn3C)cn1,-1.86%
6,COc1cccc(N2CCN(Cc3ccc(NC(C)=O)cc3)CC2=O)c1,-15.4%
7,COc1ccc(-n2nnc(C(N)=O)n2)cc1,8.13%
8,Cc1ncc(S(C)(=O)=O)c(N2CCCN(Cc3ccccn3)CC2)n1,1.46%
9,Cc1ccc(C)c(OCc2cc(C(=O)N(C)Cc3cnn(C)c3)no2)c1,-6.12%
10,CC(C)Cc1cc(C(=O)NC(C)(C)c2nnc(N)s2)n(C)n1,0.91%
11,COCCN(C)C[C@@H]1CN(C(=O)c2ccc(=O)n(C)c2)C[C@@H]1CO,-11.1%
12,O=C(CN(C1=NCCCC1)c1ccccc1)c1ccc2c(c1)OCCO2,8.9%
13,CC(C)[C@H]1CN(C2Cc3ccccc3C2)C[C@@H]1NS(C)(=O)=O,-16%
14,C[C@@H]1C[C@@H]2CCN(C(=O)c3cnccn3)C[C@H]2O1,-10.6%
15,O=C1NCCCC12CCN(c1nc3c(c(C(F)(F)F)n1)CCCC3)C2 (stereo unspecified),-7.11%
16,Cc1ccc(CNC(=O)Nc2cc(C(F)(F)F)c[nH]c2=O)cn1,-21.8%
17,CC(C)Sc1ncccc1C(=O)NCc1cccc(N(C)C)c1,-3.42%
18,Cc1cc(CN2CCCC2Cn2cncn2)no1 (stereo unspecified),-10%
19,COc1ccc(F)cc1CN1CCCn2nc(CNS(C)(=O)=O)cc2C1,2.23%
20,COCCNC(=O)C(C)n1nc(-c2ccco2)cc(N)c1=O (stereo unspecified),2.62%
21,CCCS(=O)(=O)N1CCN(c2cc(-n3cccc3)nc(C)n2)CC1,6.62%
22,CC(=O)NCc1ccc(S(=O)(=O)NC(=O)c2ccc3c(c2)COC3)s1,-1.8%
23,COc1ccc(NC(=O)NCc2cccc(N(C)C)n2)c(Cl)c1,21.8%

row,SMILES,cytotoxicity at 10 µM
1,Cc1nccn1CC1CCCN(S(=O)(=O)c2cnn(C)c2)C1 (stereo unspecified),8.58%
2,CC1CCC(NS(=O)(=O)CC(=O)NC(C2CC2)C2CC2)CC1 (stereo unspecified),-2.8%
3,CCc1ccc(C(=O)O)cc1S(=O)(=O)Nc1ccc2c(c1)OCCO2,-4.07%
4,CC(C)c1nc(C2CCCN(C(=O)CN(C)S(C)(=O)=O)C2)no1 (stereo unspecified),-0.304%
5,O=C(NCCNc1ncccn1)C1CCN(C(=O)C2CC2)CC1,-3.02%
6,Cc1cccc(N(CCC(N)=O)CC(=O)Nc2cc(Cl)ccc2Cl)c1,11.3%
7,Cn1nc(Br)c2c(NCCCS(N)(=O)=O)ncnc21,16.4%
8,O=C(c1cccc(Cl)c1)N1CCCn2c(CN3CCCCC3)nnc2C1,4.01%
9,CC(C1CC1)N(C)Cc1nnc(-c2ccco2)o1 (stereo unspecified),-2.14%
10,Cc1ccc(-c2nc(C(=O)N(C)CC(=O)N(C)C)cs2)c(C)c1,-10.1%
11,COc1ccc(C(=O)C2CCCN(CCc3ccccc3)C2)c(OC)c1 (stereo unspecified),7.8%
12,O=C(NCc1nnc2ccccn12)N1CCc2sccc2C1,-1.25%
13,Cc1nc(C(C)C)sc1CNC(=O)CCCN1CCCCC1,-13.8%
14,Cc1c(Br)c(C(F)F)nn1C(C)C(=O)O (stereo unspecified),4.51%
15,COc1cccc(CNCc2ccc(NC(=O)NC(C)C)cc2)c1,-11.1%
16,CC(C)CN1CCC2(C=C(C(=O)NC3CC3)c3ccccc32)CC1,1.11%
17,Cc1cc(C)cc(CN2CCCC2c2noc(C)n2)c1 (stereo unspecified),9.86%
18,CN1CCOC(CNCCOc2ccc(C#N)cc2)C1 (stereo unspecified),9.34%
19,Cc1noc([C@@H]2C[C@H]3OCC[C@H]3N(Cc3cc(C)c(C)o3)C2)n1,-72.2%
20,O=C(C(CNCc1cccc(O)c1)c1ccccc1)N1CCOCC1 (stereo unspecified),-2.06%
21,Cc1cnn(CCNCc2csc(-c3ccsc3)n2)c1,-6.75%
22,Cc1noc(C2CCN(C(=O)CCc3ccccn3)CC2)n1,-3.25%
23,CN1CCC(c2nnc(CN3CCCCC3)n2C)CC1,16.4%

row,SMILES,cytotoxicity at 10 µM
1,O=C(O)c1ccccc1C1CCN(Cc2ccc(-c3cc[nH]n3)o2)C1 (stereo unspecified),-10.2%
2,Cn1cnc2c1CCN(Cc1csc(C3CCCCC3)n1)C2,-3.36%
3,O=C(c1cnc2ccccc2c1)N1CCCC(O)(CN2CCCC2)C1 (stereo unspecified),9.27%
4,CCc1nnc(Nc2cccc(C3CCN(C(=O)CN(C)C)CC3)n2)s1,-39.1%
5,CN(C)C(=O)N1Cc2ncn(C)c2C(COCC2CCOCC2)C1 (stereo unspecified),-69.9%
6,Clc1cc(N2CCN3CCCCC3C2)nc2[nH]ccc12 (stereo unspecified),-9.74%
7,O=C(NCCN1CCOCC1)c1n[nH]c(=O)c2ccccc12,0.376%
8,CCCC(C)Sc1nnnn1C1CCOCC1 (stereo unspecified),2.3%
9,Cc1cc(C)n(CCCNC(=O)C(C)NC(=O)c2ccccc2Cl)n1 (stereo unspecified),-0.136%
10,CCNc1cc2c(nn1)CCN(C(=O)c1ccsc1)C2,-13.7%
11,CC(NC(=O)N1CCCCCC1)c1ccc(S(N)(=O)=O)cc1 (stereo unspecified),-6.06%
12,CCc1cccc(OCCCN(C)C(=O)CN2CCNC2=O)c1,-2.48%
13,CC(C)C(C(=O)N(C)C)c1cccc(Cl)c1 (stereo unspecified),6.14%
14,O=C(NCCc1ccc(I)s1)N1CCC1,-11.1%
15,Cc1ccc(C(=O)N2CCN(c3ncnc4nc(N)ccc34)CC2)cc1,8.88%
16,COc1ccc(-c2ccnc3nc(N4CCCC4)[nH]c(=O)c23)cc1OC,9.29%
17,COc1ccc(C(=O)CCC(=O)NCc2ncc(C)s2)cc1F,-11.8%
18,CCc1cnc(NC(=O)NC2CCN(C3CCCC3)CC2)s1,-7.27%
19,O=C1CCOC[C@]2(CN(Cc3ccccc3)C[C@H]2c2cccnc2)N1,4.73%
20,Cc1csc(NC(=O)CN2CCc3nn(C)c(=O)cc3C2)n1,-0.995%
21,O=C1c2cccnc2OC(CN2CCOCC2)CN1C1CCC1 (stereo unspecified),-4.18%
22,O=C(NC1CCC1)C1=NOC2(CCN(Cc3ccccc3)C2)C1 (stereo unspecified),-97.6%
23,CC(C(=O)NCc1cccc(N2CC=CC2)c1)n1cccn1 (stereo unspecified),-5.07%

row,SMILES,cytotoxicity at 10 µM
1,COc1cccc(CCC(=O)Nc2cnc3c(c2)c(C)nn3C)c1OC,1.67%
2,CNc1cncc(C2CCCN2S(=O)(=O)c2ccccc2)n1 (stereo unspecified),-22%
3,O=C(c1ccco1)N1C[C@H]2CCCN(Cc3cccs3)[C@H]2C1,5.71%
4,CN(c1ncccc1CNCc1ncc[nH]1)C1CCCCC1,-7.28%
5,CCOCCN1Cc2ncn(C)c2C(COCC2CCOCC2)C1 (stereo unspecified),-70.6%
6,CN(C)c1cc(CNC(=O)Nc2ccc(S(C)(=O)=O)nc2)ccn1,0.71%
7,CC1CN(C)c2ccccc2CN1C(=O)CSc1ccncc1 (stereo unspecified),-12.6%
8,CS(=O)(=O)N1CCN(C(=O)c2cccc(Cl)c2)CC2(CNC(=O)C2)C1 (stereo unspecified),6.86%
9,O=C(CCN1C(=O)CCC1=O)Nc1ccc(OCC(F)(F)F)nc1,-13.4%
10,Cc1nc(C)c(C(=O)NCCNC(=O)Cc2cccc(F)c2)s1,-8.45%
11,CCCS(=O)(=O)NCC(C)c1ccc(F)c(F)c1 (stereo unspecified),-6.82%
12,Cc1ccc(O[C@@H]2C[C@H]3CN(Cc4nccn4C)CCN3C2)cc1,3.39%
13,CN1C(=O)CO[C@H]2CCN(C(=O)Cc3ccc4c(c3)CCCC4)CC[C@@H]21,4.45%
14,CC1=CC(C)(C)N(CN2C(=O)c3ccccc3C2=O)c2ccc(C)cc21,-3.49%
15,CCOc1ccc(CN2CCC(c3[nH]ncc3C)C2)cc1CO (stereo unspecified),-2.38%
16,O=C1[C@@H]2C[C@H](O)CCN2C(=O)CN1CCSc1ccccn1,-2.96%
17,Cc1ccc(C(=O)N2CCOC(c3nc(C(C)(C)C)n[nH]3)C2)c(=O)[nH]1 (stereo unspecified),1.31%
18,CC(=O)C(Cc1ccccc1)NC(=O)CSc1nccn1C1CC1 (stereo unspecified),5.22%
19,O=C(NCc1cncc2c1CCN(Cc1ccccc1)C2)C1CC1,12.1%
20,CC(NC(=O)N1CCC1)c1ccc(S(N)(=O)=O)cc1 (stereo unspecified),-8.64%
21,CCOCCCNC(=O)C(NC(=O)Cc1cccs1)c1ccc(C)cc1 (stereo unspecified),13.2%
22,N#Cc1ccc2c(c1)CN(C(=O)C1CC=CC1)C2c1cnco1 (stereo unspecified),-0.0499%
23,FC(F)(F)c1cc(NCCn2ncnn2)nc(-c2cccnc2)n1,18.9%

row,SMILES,cytotoxicity at 10 µM
1,O=C(NCC1CC1)C1CN(C(=O)c2ccco2)CC12CCOCC2 (stereo unspecified),6.61%
2,CN(C)c1ccc(CN2C[C@@H]3CC[C@H]2CN(C2CCOCC2)C3)cn1,-3.62%
3,Cn1nnc(NCc2ccc(OCc3ccc(Cl)cc3)cc2)n1,-2.56%
4,CCN1CCC(CC(=O)NCCc2nc(N)cc(O)n2)CC1,0.821%
5,CC1(C(=O)N2CCOCC2)CN(CC2CCOCC2)CCO1 (stereo unspecified),4.14%
6,COc1ccc2cc(C(=O)N3CCCCC3Cn3cccn3)[nH]c2c1 (stereo unspecified),-9.32%
7,CC(C)Oc1ccc(CNC(=O)C2CCC(=O)N2)cn1 (stereo unspecified),10.5%
8,Cn1cc(CN2CCS(=O)(=O)C(C)(C)C2)cn1,0.512%
9,O=C(NCCCN1CCCC1=O)c1ccc(-n2ccc3ccccc32)s1,6.69%
10,CS(=O)(=O)NC1CCN(C(=O)NCCc2ccccn2)CC1,-14.4%
11,COC1CCCN(C(=O)NCC(F)F)C1 (stereo unspecified),7.51%
12,COc1ccc(CC(=O)N2CCN(Cc3ccco3)C[C@@H]2C)cc1OC,3.88%
13,Cc1cc(N(C)C)nc(C2CCNC2)n1 (stereo unspecified),0.812%
14,CN(c1ncccc1CNC(=O)c1cscn1)C1CCCCC1,1.86%
15,CCC(CC)c1cc(CNC(=O)N2CCCC(N(C)C)C2)on1 (stereo unspecified),1.47%
16,CN(Cc1ccc(Cl)s1)C(=O)CN1CC(n2cccn2)C1,-6.88%
17,O=C(CC1CCC2(CC1)CCN(Cc1nccs1)CC2)N1CC=CC1,-4.35%
18,CN(C)CC1(O)CCCN(C(=O)CCn2cc(Cl)cn2)C1 (stereo unspecified),-138%
19,CS(=O)(=O)N1CCC2(CC1)NCCn1c(-c3ccccc3)cnc12,3.61%
